In the library only some 1.9% were active in any assay of this set; here they are far more common.
GRK2 aptamer HTS – human GRK2 inhibition via aptamer displacement; P25098; bead flow cytometry, FAM-aptamer displacement from GRK2; inhibition of aptamer binding, % at 10 µM; 330,000 tested, 0.59% active;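 active = inhibition of aptamer binding above 40%, roughly 3 SD of noise, on plates passing a quality check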;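 note: median bead fluorescence of bound FAM aptamer so fluorescent compounds give negative values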
SR-BI DiI-HDL act – SR-BI HDL lipid transfer activation. CHO ldlA[mSR-BI] cells, DiI-HDL uptake fluorescence, 3 h; 100 = double the neutral-control signal. activation, % at 12.5 µM. 320,000 tested, 0.096% active;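 active = mean replicate activation of at least 60% and every replicate at or above 60%; inconclusive = mean or all-replicate condition met, but not both; inactive = mean below 60% and not all replicates reaching 60%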;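 note: 0% = median plate neutral-control signal and 100% = twice that signal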
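System: LDL receptor-deficient CHO ldlA cells overexpressing murine SR-BI | Timing: 3 h uptake period with compound, 37 °C | Medium: HEPES-buffered (25 mM, pH 7.4) F12 plus 0.5% BSA | Dosing: Single-point compound dose | Signal: Bottom-read fluorescence, 550/595 nm | Read-out: Retained DiI signal reflecting DiI-HDL uptake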
SR-BI HDL uptake – blocks mouse SR-BI lipid uptake from DiI-HDL; ldlA[mSR-BI] CHO cells, DiI-HDL uptake fluorescence, 3 h; Q61009; inhibition, % at 12.5 µM; 320,000 tested, 0.96% active; AID 488896;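 active = mean replicate inhibition of at least 70% and a set share of replicates each scoring 70 or more; inconclusive = meets just one of the two criteria; inactive = fails both criteria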;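 note: 0% = median of neutral control wells and 100% = median of positive control wells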
Rin1-Abl PPI inh – human Rin1-Abl interaction inhibition | TR-FRET Rin1/Abl binding, biochemical | inhibition, % at 7.35 µM | 360,000 tested, 0.4% active; in the data active = inhibition above about 5%, passing the limit was not always enough
DiI quencher – DiI fluorescence quenching in cell-free counter-screen. shares compounds with SR-BI HDL uptake. AC50, µM (doses to about 35 µM), for inactives: at the top dose activity change, negative = quenching. cell-free DiI-HDL fluorescence quenching, 30 min. 470 tested, 20% active;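 active = quenching, a falling signal, with AC50 below a set limit tied to the top valid dose, actives reach about 32 µM in these data; inconclusive = no clear call, values can overlap the other calls; inactive = rising signal, and the rest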
An asterisk follows results filed as active; ? = inconclusive; / = not tested or not shown.

SMILES	GRK2 aptamer HTS	SR-BI DiI-HDL act	SR-BI HDL uptake	Rin1-Abl PPI inh	DiI quencher
COc1cc(OC)c(C(=O)NC2CCCc3ccccc32)cc1OC (stereo not drawn)	3	-14	14	2	/
CN1CCN(CCCC(=O)c2ccc(C3CCCC3)cc2)CC1	0	-24	24	-5	/
Cc1ccc(C)c(N2CCN(CCCNC(=O)Cn3c(=O)c4cccn4c4cccnc43)CC2)c1	0	-70	?	-1	-3%
CCc1cc(CNC(=O)C2CCC(=O)N(CCc3cccc(F)c3)C2)on1 (stereo not drawn)	/	6	-6	0	-1%
CCc1cc2cc3c(cc2nc1SCC(=O)OC(C)C)OCO3	2	-77	77*	3	4%
COc1ccc(C2/C=C\CN(S(=O)(=O)c3ccc(C)cc3)CC(=O)N2Cc2cccc(F)c2)cc1 (stereo not drawn)	3	-80	80*	-5	0%
Cn1cc(S(=O)(=O)N2CCN(c3ccccc3F)CC2)c(=O)n(C)c1=O	1	3	-3	-2	/
COc1ccc([C@H]2/C=C\CN(S(=O)(=O)c3ccc4ccccc4c3)[C@@H](C)C(=O)N2Cc2ccc(F)cc2)cc1	0	-72	72*	2	-1%
O=C(NCN1C(=O)C2C3C=CC(C3)C2C1=O)OC1CCCCC1 (stereo not drawn)	1	-83	83*	4	-3%
CCOc1ccc(NS(=O)(=O)c2ccc(C(=O)NNC(=O)c3ccccc3O)cc2)cc1	3	-127	127*	0	0.61µM*
CN(Cc1ccccc1)C(=O)c1ccc(NC(=O)C2CCCN(C(=O)OC(C)(C)C)C2)cc1 (stereo not drawn)	0	-63	63	2	/
Cc1cc2nc(C(C)(C)C)c(Cc3cccc(F)c3)n2c(C)c1Br	/	/	/	3	/
CCCCCCCCCCCC1N=C(N)NC(CCCO)=C1C(=O)OC (stereo not drawn)	/	3	-3	6	/
c1ccc(CCNc2nc(-c3ccncc3)nc3ccccc23)cc1	3	-73	?	-2	2%
O=C(C[C@H]1C/C=C\CCC(=O)OC[C@H]2CCCN2C1=O)NCCO	0	11	-11	3	2%
Oc1ccc(/C=C/c2nc(-c3ccccc3O)n(-c3ccccc3)n2)cc1	2	-74	74*	-1	20µM*
Cc1nnc(SCC(=O)NC2(C#N)CCCCC2)n1N	/	/	/	0	/
CC(OC(=O)c1cccc(NS(C)(=O)=O)c1)C(=O)Nc1ccc(N2CCOCC2)cc1 (stereo not drawn)	0	-78	78*	1	-20%
Cc1ccc(-c2nnc(N3CCC(C)CC3)c3ccccc23)cc1C	2	-92	92*	2	3%
Cc1cccc(Nc2ccccc2C(=O)OCC(=O)N(C)C2CCS(=O)(=O)C2)c1C (stereo not drawn)	5	-73	73*	2	2%
CCOc1ccccc1NC(=O)c1ccccc1-c1ccccc1	1	-26	26	-1	/
Cc1ccc2nc3c(c(C(=O)OCC(=O)N(C)C4CCS(=O)(=O)C4)c2c1)CCCC3 (stereo not drawn)	3	-74	74*	1	-1%
O=S(=O)(c1ccccc1)c1cnc(-c2ccccc2)nc1N1CCCCC1	3	-70	?	-2	-1%
CN(CC1CCOCC1)C(=O)CC1C(=O)NCCN1Cc1cccc(Oc2ccccc2)c1 (stereo not drawn)	0	16	-16	5	/
O=C1NNC(c2ccccc2)=N/C1=C\c1ccco1	2	25	-25	1	/
COc1ccc(NC(=O)C2CCN(C(=O)c3ccc(OC)cc3)CC2)cc1	0	-115	115*	-2	0%
COc1cc(/C=N/NC(=O)c2cccc(N3CCCC3=O)c2)ccc1O	0	-59	59	-4	/
CNC(=O)C1Cc2c(-c3ccc(Cl)cc3)ccnc2O1 (stereo not drawn)	/	/	/	-1	/
COCCCN1CC(=O)N2C(c3cccc(OC)c3)c3[nH]c4ccccc4c3C[C@H]2C1=O (stereo partly drawn)	0	-23	23	3	/
COCCNC(=O)C1(C)CCCN(C(=O)c2ccco2)C1 (stereo not drawn)	/	/	/	3	/
